{"source": "paper PMC7707623", "about": "(Journal of Medicinal Chemistry, 2020)", "key": {"yeast cells (Sec14)": {"tested_on": "yeast cells (Sec14)", "settings": "through inhibition of Sec14; cited from earlier work"}, "[1]": {"tested_on": "human SCLC cell lines, H889, H2107, and H128", "experiment": "Dose response against human SCLC cell lines", "type": "cell-based"}, "[2]": {"tested_on": "three independent murine SCLC (mSCLC) cell lines", "experiment": "Cytotoxicity against three murine SCLC cell lines", "type": "cell-based", "settings": "Mus musculus, read-out: average EC50", "procedure,_shortened": "(§1)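 Murine SCLC cells were allowed to attach overnight, then given test compound as a 10-point log-dilution series. Viability was read by CellTiter-Glo luminescence at 72 h, with the reagent diluted 1:1 in PBS/1% Triton-X. Signals were normalized to DMSO-treated cells and IC50 values came from curve fitting (n = 2 technical replicates). Fold values are ratios of these IC50s.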"}, "[3]": {"tested_on": "murine SCLC cell line 319N1", "experiment": "Cytotoxicity assay", "type": "cell-based, mouse", "procedure,_shortened": "as §1"}, "[4]": {"tested_on": "319N1-M2KO resistant clones A–E", "experiment": "Cytotoxicity against sulfonamide 27-resistant clones", "type": "cell-based, mouse", "settings": "for IC50 fold change, resistant clones versus parental: all five clones A–E"}, "[5]": {"target": "T1, p50 (β-tubulin) in 518T2 murine SCLC cells (Mus musculus, UniProt P99024)", "type": "binding", "settings": "50 nM to 50 μM, 1.5 h, Alexa Fluor 532 azide", "procedure,_shortened": "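518T2 cells were plated at 1 million per well in DMEM with 5% FBS. Next day the alkyne probe in DMSO was added at 50 nM to 50 μM for 1.5 h at 37 °C, 5% CO2. Cells were PBS-washed and lysed in 1% SDS buffer (50 mM HEPES pH 7.4, 10 mM KCl, 2 mM MgCl2, benzonase). Lysates were copper-clicked to 25 μM Alexa Fluor 532 azide, run on SDS-PAGE and imaged by in-gel fluorescence.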"}, "bovine brain tubulin": {"tested_on": "bovine brain tubulin", "experiment": "Microtubule dynamics assay, brain tubulin", "type": "biochemical"}, "[6]": {"target": "human recombinant β3 tubulin (Homo sapiens, UniProt Q13509)", "experiment": "Microtubule dynamics assay, recombinant β3 tubulin", "type": "biochemical", "procedure,_shortened": "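Human αβ-tubulin (TUBA1B with TUBB3, C-terminal His-tag removed by TEV) was expressed in Tni insect cells and purified by Ni-affinity and anion exchange. Compound was added at 1, 5 or 10 μM versus DMSO; kymograph growth rates were taken from 71–119 microtubules over two trials.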"}, "[7]": {"target": "T1, p50 (β-tubulin) in 518T2 murine SCLC cells", "experiment": "Cell-based competition with alkyne probe 24", "type": "binding", "settings": "probe 24 at 5 μM, pre-treatment with increasing concentrations"}, "518T2 cells": {"tested_on": "518T2 cells", "experiment": "Cell cycle analysis by flow cytometry", "type": "cell-based, mouse", "settings": "300 nM, 24 h"}, "518T2-Tubb5^T238A cells": {"tested_on": "518T2-Tubb5^T238A cells", "experiment": "Dose response in Tubb5 T238A edited cells", "type": "cell-based, mouse", "settings": "518T2-Tubb5^T238A versus 518T2"}}, "data": [{"compound": "O=C(c1ccc(Cl)c([N+](=O)[O-])c1)N1CCN(c2ccccc2)CC1", "note": "[Compound 1]", "values": [{"measurement": "toxicity to yeast cells", "setting": "yeast cells (Sec14)", "result": "toxic to yeast cells"}, {"measurement": "sensitivity of human SCLC cell lines", "setting": "[1]", "result": "exhibited sensitivity"}, {"measurement": "EC50", "setting": "[2]", "result": "3210 ± 600", "unit": "nM"}]}, {"compound": "O=C(c1ccc(Cl)c([N+](=O)[O-])c1)N1CCN(c2ccccc2Cl)CC1", "note": "[Compound 2, (4-Chloro-3-nitrophenyl)(4-(2-chlorophenyl)piperazin-1-yl)methanone]", "values": [{"measurement": "antiproliferative activity in words", "setting": "[3]; 319N1", "result": "slightly improved potency"}]}, {"compound": "COc1cccc(N2CCN(C(=O)c3ccc(Cl)c([N+](=O)[O-])c3)CC2)c1", "note": "[Compound 3, (4-Chloro-3-nitrophenyl)(4-(3-methoxyphenyl)piperazin-1-yl)methanone]", "values": [{"measurement": "fold more potent than benzamide 1", "setting": "[3]; 319N1", "result": "~3", "unit": "fold"}]}, {"compound": "Cc1cccc(N2CCN(C(=O)c3ccc(Cl)c([N+](=O)[O-])c3)CC2)c1", "note": "[Compound 4, (4-Chloro-3-nitrophenyl)(4-(m-tolyl)piperazin-1-yl)methanone]", "values": [{"measurement": "fold more potent than benzamide 1", "setting": "[3]; 319N1", "result": "~3", "unit": "fold"}]}, {"compound": "Cc1ccc(Cl)cc1N1CCN(C(=O)c2ccc(Cl)c([N+](=O)[O-])c2)CC1", "note": "[Compound 10, (4-(5-Chloro-2-methylphenyl)piperazin-1-yl)(4-chloro-3-nitrophenyl)methanone]", "values": [{"measurement": "IC50 fold change, resistant clones versus parental", "setting": "[4]", "result": "> 2.5", "unit": "fold"}, {"measurement": "EC50", "setting": "[3]; Mus musculus, 319N1", "result": 182, "unit": "nM"}]}, {"compound": "O=C(c1ccc(Cl)c([N+](=O)[O-])c1)N1CCN(c2ccccc2F)CC1", "note": "[Compound 12]", "values": [{"measurement": "fold less active than parent benzamide 1", "setting": "[3]; 319N1", "result": 2, "unit": "fold"}]}, {"compound": "Cc1ccc(Cl)cc1N1CCN(C(=O)c2ccc(F)c([N+](=O)[O-])c2)CC1", "note": "[Compound 20, (4-(5-Chloro-2-methylphenyl)piperazin-1-yl)(4-fluoro-3-nitrophenyl)methanone]", "values": [{"measurement": "EC50", "setting": "[3]; Mus musculus, 319N1", "result": 818, "unit": "nM"}]}, {"compound": "Cc1ccc(Cl)cc1N1CCN(C(=O)c2ccc(I)c([N+](=O)[O-])c2)CC1", "note": "[Compound 22, (4-(5-Chloro-2-methylphenyl)piperazin-1-yl)(4-iodo-3-nitrophenyl)methanone]", "values": [{"measurement": "EC50", "setting": "[3]; Mus musculus, 319N1", "result": 51, "unit": "nM"}]}, {"compound": "Cc1ccc(Cl)cc1N1CCN(C(=O)c2ccc(OC(F)(F)F)c([N+](=O)[O-])c2)CC1", "note": "[Compound 23, (4-(5-Chloro-2-methylphenyl)piperazin-1-yl)(3-nitro-4-(trifluoromethoxy)phenyl)methan-one]", "values": [{"measurement": "EC50", "setting": "[3]; Mus musculus, 319N1", "result": 20, "unit": "nM"}]}, {"compound": "C#CCOc1cccc(N2CCN(C(=O)c3ccc(Cl)c([N+](=O)[O-])c3)CC2)c1", "note": "[Compound 24, (4-Chloro-3-nitrophenyl)(4-(3-(prop-2-yn-1-yloxy)phenyl)piperazin-1-yl)methanone]", "values": [{"measurement": "covalent modification of 50 kDa protein (p50), in-gel fluorescence", "setting": "[5]", "result": "covalently modified"}]}, {"compound": "C#CCOc1cccc(N2CCN(C(=O)c3ccc(C)c([N+](=O)[O-])c3)CC2)c1", "note": "[Compound 25, (4-Methyl-3-nitrophenyl)(4-(3-(prop-2-yn-1-yloxy)phenyl)piperazin-1-yl)methanone]", "values": [{"measurement": "covalent modification of 50 kDa protein (p50), in-gel fluorescence", "setting": "[5]", "result": "not observed"}, {"measurement": "fold less active compared to 24", "setting": "[3]; 319N1", "result": 10, "unit": "fold"}]}, {"compound": "COc1cc(OC)cc(N2CCN(C(=O)c3ccc(C=O)c([N+](=O)[O-])c3)CC2)c1", "note": "[Compound 26, 4-(4-(3,5-Dimethoxyphenyl)piperazine-1-carbonyl)-2-nitrobenzaldehyde]", "values": [{"measurement": "effect on growth of microtubules of bovine brain tubulin, in words", "setting": "bovine brain tubulin; 0.5 μM (SI Figure 5C)", "result": "potently reduced the growth"}, {"measurement": "effect on dynamics of β3 tubulin microtubules, in words", "setting": "[6]; 1, 5 and 10 μM", "result": "dose-dependently altered the dynamics"}, {"measurement": "EC50", "setting": "[3]; Mus musculus, 319N1", "result": 127, "unit": "nM"}]}, {"compound": "COC(=O)c1c(C)oc2ccc(NS(=O)(=O)c3ccc(Cl)c([N+](=O)[O-])c3)cc12", "note": "[Compound 27]", "values": [{"measurement": "competition with probe 24 for p50, in words", "setting": "[7]", "result": "displaced probe 24 from p50 in a dose-responsive manner"}, {"measurement": "IC50 fold change, resistant clones versus parental", "setting": "[4]", "result": "> 2", "unit": "fold"}]}, {"compound": "O=C(c1ccc(Cl)cc1)N1CCN(c2ccccc2)CC1", "note": "[Compound 28]", "values": [{"measurement": "antiproliferative activity in words", "setting": "[3]; 319N1", "result": "complete eradication of antiproliferative activity"}]}, {"compound": "O=C(c1cccc([N+](=O)[O-])c1)N1CCN(c2ccccc2)CC1", "note": "[Compound 29]", "values": [{"measurement": "antiproliferative activity in words", "setting": "[3]; 319N1", "result": "complete eradication of antiproliferative activity"}]}, {"compound": "COc1cc2c(c(OC)c1OC)-c1ccc(OC)c(=O)cc1[C@@H](NC(C)=O)CC2", "note": "[colchicine, reference compound]", "values": [{"measurement": "cell cycle effect", "setting": "518T2 cells", "result": "induced G2/M cell cycle arrest"}]}, {"compound": "COc1cc([C@@H]2c3cc4c(cc3[C@@H](O[C@@H]3O[C@@H]5CO[C@@H](C)O[C@H]5[C@H](O)[C@H]3O)[C@H]3COC(=O)[C@H]23)OCO4)cc(OC)c1O", "note": "[etoposide, reference compound]", "values": [{"measurement": "cross-resistance of 27-resistant clones, in words", "setting": "[4]; clones A–E", "result": "not cross-resistant"}]}, {"compound": "CC[C@]1(O)C[C@H]2CN(CCc3c([nH]c4ccccc34)[C@@](C(=O)OC)(c3cc4c(cc3OC)N(C=O)[C@H]3[C@@](O)(C(=O)OC)[C@H](OC(C)=O)[C@]5(CC)C=CCN6CC[C@]43[C@@H]65)C2)C1", "note": "[vincristine, reference compound]", "values": [{"measurement": "competition with probe 24 for p50, in words", "setting": "[7]", "result": "no such probe competition was observed"}]}, {"compound": "(4-Bromo-3-nitrophenyl)(4-(5-chloro-2-methylphenyl)piperazin-1-yl)methanone [Compound 21]", "values": [{"measurement": "effect on growth of brain tubulin, in words", "setting": "bovine brain tubulin; 1 μM", "result": "dramatically affected the growth"}, {"measurement": "reduction of growth of bovine brain microtubules", "setting": "bovine brain tubulin; 10:1 (tubulin/compound) ratio, compared to control", "result": "approximately 80%"}, {"measurement": "compound resistance compared to parental 518T2 cells", "setting": "518T2-Tubb5^T238A cells", "result": "Compound resistance to analog 21 was confirmed"}, {"measurement": "effect on in vitro microtubule growth rate of β3 tubulin, in words", "setting": "[6]; up to 10 μM", "result": "failed to impair"}, {"measurement": "cell cycle effect", "setting": "518T2 cells", "result": "induced G2/M cell cycle arrest"}, {"measurement": "EC50", "setting": "[3]; 319N1 mSCLC cells, quoted in running text", "result": 55, "unit": "nM"}]}]}
